The list is not random: actives were taken first. Their share in the collection is about 1.7%.
CaV13 FRET inh: Disruptors of the CACNA1D IQ motif to Ca2+-dependent inactivation inhibitor domain association, primary screening, Förster resonance energy transfer in intact living … | inhibition, % at 12.3 µM | HEK cells, CFP/YFP FRET ICDI-IQ, plate reader, 10 min; percent FRET-ratio fall versus neutral wells | AID 743397 | actives 0.098% (n = 340,000);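 active = mean replicate inhibition of at least 30% and at least 1% of replicates passing that level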;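 also: 0% = median of the neutral control wells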
Ecoli rRNA inh: selective bacterial rRNA inhibition in E. coli; E. coli WT GFP vs humanized-ribosome RFP mutants, fluorescence, 24 h; hits give low values; DMSO median 0, no signal -100; GFP signal change (wild-type ribosome), % (test concentration not listed); actives 1.6% (n = 350,000);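 active = significant combined selectivity score with lowered wild-type GFP, culture density cut under 30%, mutant RFP and density less affected; inactive = any of these conditions unmet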
CFTR F508del cor: correctors of CFTR F508del function in bronchial epithelial cells; CFBE cells, YFP halide quenching; stimulated with forskolin plus potentiator P3; % fluorescence drop versus neutral controls; activity (quench increase), % at 7.58 µM; actives 0.36% (n = 350,000);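 active = mean added fluorescence quench of at least 8% versus neutral control, with both replicates also reaching 8%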;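 also: cells transiently co-express mutant CFTR-F508del with the halide-sensitive YFP; corrector assay measuring rescue of mutant channel to the surface after 24 h compound exposure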
Cneo AK release: causes C. neoformans cell lysis. adenylate kinase release luminescence, 4 h; normalised: neutral wells 0, clomiphene wells 100. lysis activity, % at 15 µM. actives 0.2% (n = 360,000);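 active = mean lysis activity across replicates of at least 80%, whatever share of replicates individually reach that level; inactive = mean lysis activity below 80%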
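Assay system: log-phase C. neoformans yeast / Quantity: yeast cell density of 5 × 10^6 cells/mL / Medium: fresh YPD growth medium / Compound: single dose / Timing: static 4 h at 37 °C with compound, 1 h detection / Measured by: adenylate kinase release luminescence / Read-out: lysis from increased AK signal / Benchmarks: Clomiphene as positive lysis control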
* = called active by the depositor; nt = no result given.

SMILES | CaV13 FRET inh | Ecoli rRNA inh | CFTR F508del cor | Cneo AK release
C/C(=N\N=C1\NC(=O)C(Cc2ccccc2)S1)c1ccccc1 (stereo not drawn) | -18 | -52* | 1 | nt
COc1ccccc1C(=O)N1C[C@@H]2[C@H](c3ccccc31)[C@@H](CO)N2C(=O)Cc1ccccc1 | nt | 2 | -2 | 1
CCOC(=O)NC(N(O)c1cccc(Cl)c1)C(Cl)(Cl)Cl (stereo not drawn) | -4 | -28* | 1 | -1
CC(C)NC(=O)N1Cc2cc(C(=O)NCC(F)(F)F)nc(-c3cccc(-c4cc5ccccc5o4)c3)c2[C@H]1CCO | nt | 6 | -3 | nt
NS(=O)(=O)c1cccc(NC(=O)COC(=O)c2ccccc2C(=O)c2ccccc2)c1 | -3 | -32* | 1 | -1
OCCNC(=S)Nc1cc(Cl)cc(Cl)c1 | -3 | -22* | -1 | nt
CN(CC(=O)Nc1cccc(F)c1)C(=O)CN1c2cccc3cccc(c23)S1(=O)=O | -5 | -40* | -3 | 1
O=C(COC(=O)c1ccccc1Br)NCCC1=CCCCC1 | 1 | -51* | 0 | 0
O=C(NC1CCCCC1)N[C@@H]1C=C[C@@H](CC(=O)N2CCOCC2)O[C@H]1CO | nt | -1 | 1 | 0
CN(C)S(=O)(=O)c1ccc(Cl)c(NC(=O)CSc2nnnn2-c2ccc(O)cc2)c1 | 9 | -29* | 1 | nt
O=C(Nc1cc(S(=O)(=O)N2CCOCC2)ccc1N1CCCC1)c1ccccc1F | -6 | 13 | -1 | -8
COc1ccc(Nc2nc3ccc(OC)cc3s2)cc1 | -7 | -26* | -1 | nt
O=C1/C(=C/c2ccc(Cl)cc2)SC(=S)N1CCC(=O)N1CCCCC1CCO (stereo not drawn) | -4 | 7 | -3 | -5
Cc1ccc(S(=O)(=O)Nc2ccc3c(c2)CC(=O)N([C@H](C)CO)C[C@H](C)[C@@H](CN(C)Cc2ccc(Cl)c(Cl)c2)O3)cc1 | nt | 1 | 7 | 3
O=C(CN1C(=O)NC2(CCCCCCC2)C1=O)Nc1ccc(Br)cc1 | -6 | -10 | 9.1* | nt
Cn1cnc(S(=O)(=O)N[C@@H]2CC[C@H](CC(=O)N3CCN(c4ccccc4)CC3)O[C@H]2CO)c1 | nt | 0 | 0 | 1
CN(C)c1ccc2nc3ccc(=[N+](C)C)cc-3sc2c1 | -4 | -53* | 0 | nt
O=C(O)/C=C/c1ccc(OCc2cccc(F)c2)cc1 | -4 | -22* | -3 | -2
COc1cccc(NC(=O)C2CCC(CNS(=O)(=O)c3cccc4cccnc34)CC2)c1 (stereo not drawn) | -2 | -26* | -1 | 1
COC(=O)COc1ccc(Cl)cc1C1Nc2ccccc2C(=O)N1c1ccc(OC)cc1 (stereo not drawn) | -8 | -25* | 2 | 0
CN1C(=O)[C@@](O)(c2cn(C)c3ccccc23)c2cc(Br)ccc21 | -6 | -23* | 4 | nt
CCCCC(=NCCc1c(C)[nH]c2ccc(OC)cc12)C1=C(O)CC(c2ccccc2)CC1=O (stereo not drawn) | -33 | 10 | 11* | nt
COc1ccc(CNC(=O)C[C@H]2CC[C@H](NC(=O)c3ccc4c(c3)OCO4)[C@H](CO)O2)cc1 | nt | -2 | -1 | -1
COc1ccc2c3c(n(C)c2c1)[C@H](CO)N(C(=O)C1CCCC1)CC31CCN(C(=O)CC2CC2)CC1 | nt | -2 | 5 | nt
CCN(CC)CCNC(=O)c1sc2nc(-c3ccccc3)cn2c1C | 48* | -5 | -6 | -2
SMILES | CaV13 FRET inh | Ecoli rRNA inh | CFTR F508del cor | Cneo AK release
C[C@@H]1CCCCO[C@@H](CN(C)CC2CC2)[C@H](C)CN([C@H](C)CO)C(=O)c2cc(NS(C)(=O)=O)ccc2O1 | nt | -1 | 1 | 12
CSCCC(C(=O)NCc1ccccc1)n1c(-c2ccc3c(c2)CCO3)nc2ccccc21 (stereo not drawn) | -4 | -17* | 2 | nt
O=C(C[C@@H]1CC[C@@H](NC(=O)c2cccnc2)[C@@H](CO)O1)NCCN1CCCCC1 | nt | 4 | 7 | 93*
C[C@@H]1CN([C@@H](C)CO)C(=O)c2cc(NS(=O)(=O)c3cn(C)cn3)ccc2O[C@@H](C)CCCCO[C@@H]1CN(C)Cc1ccc(C(F)(F)F)cc1 | nt | -1 | 1 | 96*
CN(C)CCN(C(=O)c1cccc(Cl)c1)c1nc2c(Cl)cccc2s1 | -2 | nt | nt | 17
O=C(C1CCCC1)N1CC2(C1)[C@H](c1ccccc1)[C@H](CO)N2C(=O)CC1CC1 | nt | 4 | 3 | nt
C[C@@H]1CCCCO[C@@H](CN(C)C(=O)c2ccncc2)[C@@H](C)CN([C@@H](C)CO)C(=O)c2cc(NC(=O)c3ccccc3)ccc2O1 | nt | 8 | nt | nt
O=C(Nc1ccccc1F)Nc1cc(S(=O)(=O)N2CCOCC2)ccc1N1CCCC1 | -1 | -19* | -4 | nt
COC(=O)CN1C(=S)N(Cc2ccccc2)C(=O)C1CC(=O)Nc1ccc(OC)cc1 (stereo not drawn) | -5 | nt | nt | nt
Cc1ccc(-n2nnnc2SCC(=O)NC(C(=O)O)(c2ccccc2)c2ccccc2)cc1C | -5 | 1 | 13* | nt
O=C(C[C@@H]1CC[C@H](NC(=O)CN2CCOCC2)[C@H](CO)O1)NCCc1ccncc1 | nt | 2 | 1 | 45
O=C(Nc1ccc(N2CCOCC2)c(S(=O)(=O)Nc2cc(Cl)ccc2Cl)c1)c1cccnc1 | -6 | -35* | 0 | -1
C[C@@H]1CN([C@@H](C)CO)C(=O)c2cc(-c3ccc(C#N)cc3)cnc2O[C@@H]1CN(C)CC1CC1 | nt | nt | -2 | nt
COc1ccc(CN2CCCCCC2)cc1 | 3 | 7 | 1 | 0
COc1cccc(NC(=O)CN(C)C(=O)c2cccc(S(=O)(=O)N3CCN(c4ccccc4)CC3)c2)c1 | -7 | -29* | -2 | 1
Cc1ccn2cc(-c3cccc(S(=O)(=O)N4CC(C)OC(C)C4)c3)nc2c1 (stereo not drawn) | -4 | -5 | 2 | 0
O=C(c1cc(COc2ccc(F)cc2F)on1)N1C[C@H]2CC[C@H]1C2 | -6 | -6 | -1 | -4
O=C(/C=C/c1cn(CC(O)CN2CCCCC2)c2ccccc12)c1ccccc1 (stereo not drawn) | -6 | -38* | -1 | nt
COc1ccc(NC(=O)N[C@@H]2CC[C@@H](CCNC(=O)c3ccccc3F)O[C@H]2CO)cc1 | nt | -1 | 2 | -1
O=S1(=O)CC(N2CCN(Cc3ccccc3F)CC2)CN1Cc1cn(Cc2ccc(Cl)cc2)nn1 (stereo not drawn) | -5 | -19* | -1 | nt
Cc1noc(C)c1NC(=O)Nc1ccc2c(c1)C(=O)N([C@@H](C)CO)C[C@H](C)[C@@H](CN(C)Cc1ccccc1)O2 | nt | 3 | -1 | -4
O=C(Cc1ccc(Cl)cc1)Nc1ncc([N+](=O)[O-])s1 | -20 | -48 | -1 | nt
CC(=O)OCC1=C(C(=O)O)N2C(=O)C(NC(=O)c3ccc(COc4cccc(Cl)c4Cl)o3)C2SC1 (stereo not drawn) | 0 | -26* | -2 | 0
Cc1cc2oc(=O)cc(CN3CCC(C)CC3)c2cc1C | -2 | -5 | -3 | 0
CC12CCC3c4ccc(O)cc4CCC3C1CCC2=O (stereo not drawn) | -6 | nt | 9.4* | 1
